For assay [1], the system named is Rattus norvegicus. Nature of the assay: Analgesic activity in Sprague-Dawley rat assessed as reduction in carrageenan-induced paw hyperalgesia at 30 mg/kg, po administered 4 hrs post challenge measured after 30 mins relative to vehicle-treated control. Further details: scale not given: the % may be the effect or the level left. In general terms: Carrageenan injected into the paw causes an acute inflammation.

Assay [2] relates to Rattus norvegicus. Description: Antiinflammatory activity against carrageenan-induced paw edema in Sprague-Dawley rat assessed as paw weight at 30 mg/kg, po administered 4 hrs post challenge measured after 30 mins (reference value: 31.8+/-2.5 g). It is filed as functional.
Assay [3] deals with T1, Prostaglandin G/H synthase 2 (Homo sapiens, UniProt P35354).
T1 sequence (P35354 whole entry): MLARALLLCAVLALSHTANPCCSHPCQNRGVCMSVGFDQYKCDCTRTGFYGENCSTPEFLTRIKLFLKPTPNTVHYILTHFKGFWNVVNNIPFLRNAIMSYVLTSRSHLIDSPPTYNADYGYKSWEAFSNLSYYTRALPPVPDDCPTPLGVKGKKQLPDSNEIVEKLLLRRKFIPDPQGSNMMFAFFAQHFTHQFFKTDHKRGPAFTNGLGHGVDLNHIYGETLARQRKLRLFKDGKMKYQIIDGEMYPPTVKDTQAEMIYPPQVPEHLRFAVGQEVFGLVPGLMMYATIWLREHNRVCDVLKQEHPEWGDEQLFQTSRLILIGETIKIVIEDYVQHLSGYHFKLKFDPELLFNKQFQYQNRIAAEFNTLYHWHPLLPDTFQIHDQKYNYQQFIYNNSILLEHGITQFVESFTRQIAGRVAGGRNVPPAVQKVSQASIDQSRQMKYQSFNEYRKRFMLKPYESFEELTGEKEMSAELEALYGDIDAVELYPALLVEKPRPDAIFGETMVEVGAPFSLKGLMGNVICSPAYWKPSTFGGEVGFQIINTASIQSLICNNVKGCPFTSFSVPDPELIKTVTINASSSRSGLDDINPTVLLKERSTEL
Description: Inhibition of COX2-mediated PGE2 production in LPS-induced human whole blood after 60 mins by radioimmunoassay.

Assay [4] has as its target T2, Prostaglandin G/H synthase 1 (Mus musculus) (UniProt P22437).
T2 sequence (whole entry): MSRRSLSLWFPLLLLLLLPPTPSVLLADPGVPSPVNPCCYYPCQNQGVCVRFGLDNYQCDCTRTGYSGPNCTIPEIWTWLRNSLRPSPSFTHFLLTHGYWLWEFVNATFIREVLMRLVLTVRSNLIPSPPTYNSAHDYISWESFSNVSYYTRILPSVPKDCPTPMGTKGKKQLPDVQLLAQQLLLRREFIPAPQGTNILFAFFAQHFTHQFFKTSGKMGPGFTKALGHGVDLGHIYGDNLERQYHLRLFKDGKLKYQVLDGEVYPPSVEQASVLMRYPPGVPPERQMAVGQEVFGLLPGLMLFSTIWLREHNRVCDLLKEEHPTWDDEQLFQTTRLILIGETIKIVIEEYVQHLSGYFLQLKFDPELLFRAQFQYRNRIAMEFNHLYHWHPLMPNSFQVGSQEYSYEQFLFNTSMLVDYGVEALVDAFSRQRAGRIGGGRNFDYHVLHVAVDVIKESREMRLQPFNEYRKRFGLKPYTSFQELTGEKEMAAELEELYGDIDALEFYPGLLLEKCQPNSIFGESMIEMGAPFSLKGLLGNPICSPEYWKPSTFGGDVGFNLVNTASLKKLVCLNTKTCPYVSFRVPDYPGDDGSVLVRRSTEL
Description: Inhibition of COX-1-mediated PGE2 production in arachidonic acid-stimulated mouse J774 cells at 10 uM incubated for 15 mins prior to arachidonic acid-challenge by radioimmunoassay. In kind it is cell-based. The method, boiled down: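 J774 murine macrophages grown in DMEM with 10% FBS and allowed to adhere for 2 h at 37 °C. Where inhibition exceeded 50%, 0.01–1 μM was also tested. Supernatant PGE2 was measured by RIA as % inhibition versus control, in triplicate wells over three experiments. IC50 came from a sigmoidal variable-slope fit.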

The subject of assay [5] is Mus musculus. Description: Analgesic activity in Swiss albino mouse abdominal constriction model assessed as reduction in acetic acid-induced writhing response at 30 mg/kg, po administered 30 mins prior to acetic acid-challenge measured after 5 mins relative to vehicle-treated control. It is filed as functional, Abdomen. Further details: scale not given: the % may be the effect or the level left. The method, boiled down: (§1)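 Male Swiss albino mice (23−25 g); 0.6% acetic acid (10 mL/kg) injected ip. Stretching movements counted for 10 min, starting 5 min after administration. Oral doses in carboxymethylcellulose (CMC) vehicle, compared with vehicle-treated mice.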

Assay [6] has as its target Prostaglandin G/H synthase 1 (Homo sapiens, UniProt P23219). Description: Inhibition of platelet COX1-mediated TXB2 production in LPS-induced human whole blood after 60 mins by radioimmunoassay. In kind it is tissue-based.
The subject of assay [7] is Rattus norvegicus. Description: Antiinflammatory activity against carrageenan-induced paw edema in Sprague-Dawley rat assessed as paw weight at 30 mg/kg, po administered 4 hrs post challenge measured after 60 mins (reference value: 31.8+/-2.5 g). It is filed as functional.
For assay [8], the system named is Rattus norvegicus. Description: Antiinflammatory activity against carrageenan-induced paw edema in Sprague-Dawley rat assessed as paw weight at 30 mg/kg, po administered 4 hrs post challenge measured after 120 mins (reference value: 31.8+/-2.5 g). In kind it is functional.
For assay [9], the system named is Rattus norvegicus. Description: Antiinflammatory activity against carrageenan-induced edema in Sprague-Dawley rat assessed as right hind paw volume at 30 mg/kg, po administered 4 hrs post challenge measured after 60 mins. In kind it is functional. The essentials:
(§2)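 Rats received intraplantar carrageenan. Right hind paw volume was measured 4 h after the carrageenan injection and compared with saline/carrageenan-treated controls. Oral dosing in CMC vehicle; volume recorded at 60 min after treatment.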

Assay [10] addresses T3, Prostaglandin G/H synthase 1 (Mus musculus, UniProt P22437).
T3 sequence (P22437 whole entry): T2 sequence (whole entry)
Nature of the assay: Inhibition of COX-1-mediated PGE2 production in arachidonic acid-stimulated mouse J774 cells incubated for 15 mins prior to arachidonic acid-challenge by radioimmunoassay. In kind it is cell-based. The method, boiled down: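 J774 murine macrophages grown in DMEM with 10% FBS and allowed to adhere for 2 h at 37 °C. Cells were pretreated with compound at 10 μM for 15 min, then given 15 μM arachidonic acid for 30 min at 37 °C. Where inhibition exceeded 50%, 0.01–1 μM was also tested. Supernatant PGE2 was measured by RIA as % inhibition versus control, in triplicate wells over three experiments. IC50 came from a sigmoidal variable-slope fit.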

For a further assay, the system named is J774. Nature of the assay: Selectivity ratio of IC50 for COX1 in mouse J774 cells to IC50 for COX2 in mouse J774 cells. It is filed as cell-based. The method, boiled down: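 Ratio of J774 IC50s, COX-1 over COX-2. For COX-1, cells were pretreated with compound for 15 min, then given 15 μM arachidonic acid for 30 min at 37 °C. For COX-2, cells received E. coli LPS 10 μg/mL for 24 h with compound at 0.01–10 μM. PGE2 was measured by RIA in triplicate wells over three experiments. IC50 came from a sigmoidal fit.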

For assay [11], the system named is Rattus norvegicus. Description: Antiinflammatory activity against carrageenan-induced edema in Sprague-Dawley rat assessed as right hind paw volume at 40 mg/kg, po administered 4 hrs post challenge measured after 60 mins. In kind it is functional. The method, boiled down:
as §2

Assay [12] has as its system Rattus norvegicus. Nature of the assay: Antiinflammatory activity against carrageenan-induced paw edema in Sprague-Dawley rat assessed as paw weight at 40 mg/kg, po administered 4 hrs post challenge measured after 30 mins (reference value: 29.8+/-3.1 g). It is filed as functional.
Assay [13] relates to Rattus norvegicus. Description: Antiinflammatory activity against carrageenan-induced paw edema in Sprague-Dawley rat assessed as paw weight at 20 mg/kg, po administered 4 hrs post challenge measured after 60 mins (reference value: 32.6+/-2.7 g). In kind it is functional.
The test system of assay [14] is Rattus norvegicus. Nature of the assay: Antiinflammatory activity against carrageenan-induced paw edema in Sprague-Dawley rat assessed as paw weight at 40 mg/kg, po administered 4 hrs post challenge measured after 60 mins (reference value: 29.8+/-3.1 g). In kind it is functional.
Assay [15] deals with Mus musculus. Nature of the assay: Analgesic activity in Swiss albino mouse abdominal constriction model assessed as reduction in acetic acid-induced writhing response for 10 mins at 40 mg/kg, po administered 30 mins prior to acetic acid-challenge measured after 5 mins relative to vehicle-treated control. In kind it is functional, Abdomen. Further details: scale not given: the % may be the effect or the level left. The method, boiled down: as §1

Assay [16] relates to Rattus norvegicus. Nature of the assay: Antiinflammatory activity against carrageenan-induced edema in Sprague-Dawley rat assessed as right hind paw volume at 100 mg/kg, po administered 4 hrs post challenge measured after 60 mins. In kind it is functional. The essentials:
as §2

The test system of assay [17] is Rattus norvegicus. Description: Antiinflammatory activity against carrageenan-induced paw edema in Sprague-Dawley rat assessed as paw weight at 20 mg/kg, po administered 4 hrs post challenge measured after 30 mins (reference value: 32.6+/-2.7 g). In kind it is functional.
Assay [18] concerns Aorta. Nature of the assay: Vasorelaxation activity against KCl-induced contraction in isolated Wistar rat thoracic endothelium-denulated aortic rings. It is filed as functional, tissue-based. The essentials: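 Endothelium-denuded thoracic aortic rings from male Wistar rats (250−350 g); denudation confirmed by <10% relaxation to 10 μM ACh. Rings precontracted with 30 mM KCl; compound added at 3-fold increasing concentrations, 1 nM to 10 μM. Isometric tension recorded. Emax given as % of KCl tone; pIC50 derived. Mean ± standard error of 6−10 experiments; repeated with 1 μM ODQ.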

The subject of assay [19] is Rattus norvegicus. Nature of the assay: Antiinflammatory activity against carrageenan-induced edema in Sprague-Dawley rat assessed as right hind paw volume at 20 mg/kg, po administered 4 hrs post challenge measured after 60 mins. It is filed as functional. The essentials:
as §2

In assay [20] the test system is Rattus norvegicus. Nature of the assay: Antiinflammatory activity against carrageenan-induced paw edema in Sprague-Dawley rat assessed as paw weight at 100 mg/kg, po administered 4 hrs post challenge measured after 30 mins (reference value: 31.9+/-3.0 g). In kind it is functional.
Assay [21] has as its system Aorta. Description: Vasorelaxation activity against KCl-induced contraction in isolated Wistar rat thoracic endothelium-denulated aortic rings in the presence of guanylate cyclase inhibitor ODQ. It is filed as functional, tissue-based. The essentials: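 Thoracic aortic rings from male Wistar rats (250–350 g), endothelium removed by rubbing; rings relaxing ≥10% to ACh 10 μM on KCl 30 mM tone were discarded. ODQ 1 μM was incubated, then rings were contracted with KCl 30 mM and given 3-fold increasing concentrations of 1 nM–10 μM.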

Assay [22] deals with Rattus norvegicus. Nature of the assay: Antiinflammatory activity against carrageenan-induced paw edema in Sprague-Dawley rat assessed as paw weight at 100 mg/kg, po administered 4 hrs post challenge measured after 60 mins (reference value: 31.9+/-3.0 g). In kind it is functional.

Molecules are shown by their SMILES. pIC50: −log10 of the molar value. Activity calls are given as the source filed them. The calls are words filed in the database; no cut-off is given here. A value given as a limit tells only on which side of the number the result lay.

Sequence of Prostaglandin G/H synthase 1 (Homo sapiens, UniProt P23219) (P23219 whole entry): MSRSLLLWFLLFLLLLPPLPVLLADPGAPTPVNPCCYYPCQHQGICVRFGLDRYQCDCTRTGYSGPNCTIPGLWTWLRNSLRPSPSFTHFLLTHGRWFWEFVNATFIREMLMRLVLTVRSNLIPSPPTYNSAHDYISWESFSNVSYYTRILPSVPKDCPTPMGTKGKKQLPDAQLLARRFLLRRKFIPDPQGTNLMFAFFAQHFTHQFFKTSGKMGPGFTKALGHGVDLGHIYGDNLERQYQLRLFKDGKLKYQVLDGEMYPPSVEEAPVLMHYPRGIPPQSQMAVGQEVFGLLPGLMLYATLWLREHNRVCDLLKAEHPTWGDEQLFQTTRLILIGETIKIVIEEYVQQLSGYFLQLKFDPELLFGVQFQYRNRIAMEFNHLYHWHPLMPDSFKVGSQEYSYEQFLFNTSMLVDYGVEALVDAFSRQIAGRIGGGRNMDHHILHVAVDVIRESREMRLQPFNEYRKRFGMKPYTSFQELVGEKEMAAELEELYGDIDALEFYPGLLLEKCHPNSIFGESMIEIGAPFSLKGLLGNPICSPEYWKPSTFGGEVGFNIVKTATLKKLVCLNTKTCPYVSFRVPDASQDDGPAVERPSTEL

By pIC50 is commonly meant the negative decadic logarithm of the IC50, by convention in mol/L. What is called inhibition is the drop in the measured response relative to a control, in per cent. As to `Cc1c(CC(=O)OCCO)cc(-c2ccc(S(C)(=O)=O)cc2)n1-c1cccc(F)c1`, the Activity in the assay with Rattus norvegicus [1] worked out at 80%; in the assay with Rattus norvegicus [2], 55.7 g; in the assay on Mus musculus [5], 70%; with Rattus norvegicus [7], 52.3 g; with Rattus norvegicus [8], 39.3 g; in the assay with Rattus norvegicus [9] it was 2.51 mL. Also, the results for the pIC50 in [3], in [6] and in assay [10] were 5.77, 4.91 and less than 5.00, respectively. In assay [4], this compound displayed an inhibition of 33%. For the same compound, the Ratio IC50 in the assay on J774 was greater than 118.

`Cc1c(CC(=O)OCCO[N+](=O)[O-])cc(-c2ccc(S(C)(=O)=O)cc2)n1-c1cccc(F)c1`: the pIC50 is 5.49 in [3], 5.02 in [6], 6.48 in the assay with Aorta [18] and less than 5.00 in [10]. In addition, the Activity in the assay with Rattus norvegicus [11] was determined as 2.17 mL; with Rattus norvegicus [12], 54.1 g; with Rattus norvegicus [13], 35.3 g; with Rattus norvegicus [14], 38.7 g; with Mus musculus [15], 70%; with Rattus norvegicus [16], 1.88 mL. In addition, the Activity in the assay with Rattus norvegicus [17] amounted to 40.1 g; in the assay with Rattus norvegicus [19], 2.52 mL; in the assay on Rattus norvegicus [20], 57.2 g; in the assay with Rattus norvegicus [22], 36.5 g. This compound also gave an inhibition in [4] of 36%. Also, the result with Aorta [21] was inactive. In addition, the Ratio IC50 in the assay with J774 was greater than 526.

For the origin of these results see ChEMBL document CHEMBL1938239, “Novel analgesic/anti-inflammatory agents: diarylpyrrole acetic esters endowed with nitric oxide releasing properties” (J Med Chem, 2011).
